Assay results taken from ChEMBL document CHEMBL1146857 (J Med Chem, 2006).
Calls of active or inactive are those of the source. The calls are words filed in the database; no cut-off is given here.

Tests used:
Homo sapiens [1] = species: Homo sapiens; experiment: Selectivity for HDAC6 over HDAC1
Histone deacetylase 4 = Histone deacetylase 4 (Homo sapiens, UniProt P56524); experiment: Inhibition of HDAC4
[2] = molecular target: T1, Protein deacetylase HDAC6 (Homo sapiens, UniProt Q9UBN7); experiment: Inhibition of HDAC6
T1 sequence (Q9UBN7 whole entry): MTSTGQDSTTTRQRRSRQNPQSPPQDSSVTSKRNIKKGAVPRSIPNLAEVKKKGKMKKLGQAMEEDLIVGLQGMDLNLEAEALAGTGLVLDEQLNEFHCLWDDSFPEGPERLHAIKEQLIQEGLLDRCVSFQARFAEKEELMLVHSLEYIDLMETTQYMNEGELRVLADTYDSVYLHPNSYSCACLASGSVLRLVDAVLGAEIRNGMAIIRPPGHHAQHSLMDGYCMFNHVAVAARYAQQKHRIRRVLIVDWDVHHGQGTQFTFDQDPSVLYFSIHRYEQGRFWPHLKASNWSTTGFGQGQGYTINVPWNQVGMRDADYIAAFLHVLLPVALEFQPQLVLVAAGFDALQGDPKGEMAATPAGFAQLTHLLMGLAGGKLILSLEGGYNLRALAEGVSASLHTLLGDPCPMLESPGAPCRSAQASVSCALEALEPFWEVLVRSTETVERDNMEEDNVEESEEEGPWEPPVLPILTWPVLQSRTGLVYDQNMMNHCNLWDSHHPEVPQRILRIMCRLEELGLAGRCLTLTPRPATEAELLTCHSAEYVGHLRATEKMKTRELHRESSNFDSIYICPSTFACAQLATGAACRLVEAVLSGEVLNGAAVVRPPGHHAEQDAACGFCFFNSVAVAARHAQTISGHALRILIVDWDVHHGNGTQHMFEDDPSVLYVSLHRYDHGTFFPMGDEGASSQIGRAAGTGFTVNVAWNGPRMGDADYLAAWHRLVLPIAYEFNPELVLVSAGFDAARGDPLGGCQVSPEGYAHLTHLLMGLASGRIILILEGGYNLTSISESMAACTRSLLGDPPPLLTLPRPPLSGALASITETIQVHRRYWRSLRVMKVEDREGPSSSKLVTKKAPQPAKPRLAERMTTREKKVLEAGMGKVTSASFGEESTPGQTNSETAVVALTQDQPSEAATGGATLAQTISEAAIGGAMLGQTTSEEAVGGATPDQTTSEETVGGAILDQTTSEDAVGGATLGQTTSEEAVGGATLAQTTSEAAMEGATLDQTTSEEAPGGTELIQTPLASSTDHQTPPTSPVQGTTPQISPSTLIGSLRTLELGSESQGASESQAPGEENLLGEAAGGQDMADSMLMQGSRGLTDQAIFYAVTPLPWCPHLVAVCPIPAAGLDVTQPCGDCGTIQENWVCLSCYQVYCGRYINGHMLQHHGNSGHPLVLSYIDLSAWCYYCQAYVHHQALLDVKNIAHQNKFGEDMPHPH

Homo sapiens [3] = species: Homo sapiens; experiment: Selectivity for HDAC6 over HDAC4
Histone deacetylase 1 = Histone deacetylase 1 (Homo sapiens, UniProt Q13547); experiment: Inhibition of HDAC1
Chain of Histone deacetylase 1 (Q13547 whole entry): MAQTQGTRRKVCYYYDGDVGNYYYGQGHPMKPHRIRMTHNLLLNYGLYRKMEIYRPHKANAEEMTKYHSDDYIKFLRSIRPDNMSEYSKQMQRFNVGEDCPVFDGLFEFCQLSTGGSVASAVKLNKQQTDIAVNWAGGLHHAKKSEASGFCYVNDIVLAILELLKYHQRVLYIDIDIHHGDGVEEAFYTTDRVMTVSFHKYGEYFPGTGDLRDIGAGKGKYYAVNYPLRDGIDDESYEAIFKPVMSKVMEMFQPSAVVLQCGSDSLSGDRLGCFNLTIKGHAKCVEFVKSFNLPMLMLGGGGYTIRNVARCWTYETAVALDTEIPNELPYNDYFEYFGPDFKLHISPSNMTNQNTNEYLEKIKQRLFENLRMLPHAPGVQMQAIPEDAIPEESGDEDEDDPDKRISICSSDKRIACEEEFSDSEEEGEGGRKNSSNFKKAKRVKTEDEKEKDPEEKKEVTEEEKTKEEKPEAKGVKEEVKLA

HCT-116 [4] = experiment: Increase in acetylated alpha-tubulin accumulation in human HCT116 cells after 8 hrs; assay type: functional, cell-based
Outline: (§1)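 HCT116 cells were treated for 8 h in McCoy5A medium with 0.1% DMSO over a range of concentrations. Acetylated α-tubulin and histone H4 were detected by Western blot and quantified, and EC50 values were estimated from the concentration curves.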

HCT-116 [5] = experiment: Increase in acetylated histone H4 accumulation in human HCT116 cells after 8 hrs; assay type: functional, cell-based; outline: as §1

Chain of Histone deacetylase 4 (P56524 whole entry): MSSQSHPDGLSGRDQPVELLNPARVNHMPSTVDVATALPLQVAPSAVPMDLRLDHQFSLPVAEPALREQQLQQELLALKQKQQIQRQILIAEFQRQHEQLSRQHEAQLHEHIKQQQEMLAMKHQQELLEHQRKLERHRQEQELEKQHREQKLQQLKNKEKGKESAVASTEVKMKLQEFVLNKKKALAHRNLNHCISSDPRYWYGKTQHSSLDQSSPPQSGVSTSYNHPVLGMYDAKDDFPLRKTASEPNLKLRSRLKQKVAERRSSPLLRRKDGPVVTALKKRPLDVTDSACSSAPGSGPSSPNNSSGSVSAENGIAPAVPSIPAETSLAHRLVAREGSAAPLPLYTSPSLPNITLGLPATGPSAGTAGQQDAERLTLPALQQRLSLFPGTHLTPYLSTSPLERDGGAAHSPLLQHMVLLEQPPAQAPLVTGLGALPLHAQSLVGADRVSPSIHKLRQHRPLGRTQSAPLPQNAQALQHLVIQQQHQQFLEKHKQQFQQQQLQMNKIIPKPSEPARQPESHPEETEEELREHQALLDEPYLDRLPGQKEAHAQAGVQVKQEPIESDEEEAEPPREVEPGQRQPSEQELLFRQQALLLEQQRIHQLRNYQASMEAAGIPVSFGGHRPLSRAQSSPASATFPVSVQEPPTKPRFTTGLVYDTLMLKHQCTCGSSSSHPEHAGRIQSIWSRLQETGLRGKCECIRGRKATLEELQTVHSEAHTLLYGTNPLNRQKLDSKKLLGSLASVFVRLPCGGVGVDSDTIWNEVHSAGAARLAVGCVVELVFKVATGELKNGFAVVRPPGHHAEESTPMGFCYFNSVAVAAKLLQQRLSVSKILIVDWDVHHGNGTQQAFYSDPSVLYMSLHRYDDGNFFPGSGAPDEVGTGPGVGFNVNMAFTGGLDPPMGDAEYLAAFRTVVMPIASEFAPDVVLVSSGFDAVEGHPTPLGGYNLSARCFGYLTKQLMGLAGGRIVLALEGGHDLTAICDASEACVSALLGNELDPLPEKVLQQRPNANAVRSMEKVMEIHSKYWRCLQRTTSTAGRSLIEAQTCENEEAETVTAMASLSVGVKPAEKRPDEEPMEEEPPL

Structure (SMILES) | Selectivity ratio (Homo sapiens [1]) | IC50 (Histone deacetylase 4) | IC50 [2] | Selectivity ratio (Homo sapiens [3]) | IC50 (Histone deacetylase 1) | Activity (HCT-116 [4]) | also measured
CC(C)(C)OC(=O)N[C@@H](CCCCCS)C(=O)NC1CCCCC1 | 35 | 1140 nM | 36 nM | 32 | 1270 nM | – | –
CC(C)C(=O)SCCCCC[C@H](NC(=O)OC(C)(C)C)C(=O)NC(C)(C)C | – | – | – | – | – | Dose-dependent effect | –
CC(C)C(=O)SCCCCCCC(=O)Nc1nc(-c2ccccc2)cs1 | – | – | – | – | – | Active | Activity (HCT-116 [5]): Active
CC(C)(C)OC(=O)N[C@@H](CCCCCS)C(=O)NC1CCCC1 | 42 | 1030 nM | 29 nM | 36 | 1210 nM | – | –
CC(C)(C)OC(=O)N[C@@H](CCCCCS)C(=O)NC1CCCCCC1 | 39 | 840 nM | 23 nM | 37 | 900 nM | – | –
CC(C)C(=O)SCCCCCCC(=O)Nc1cccc(-c2ccccc2)c1 | – | – | – | – | – | – | Activity (HCT-116 [5]): Active
CC(C)C(=O)SCCCCC[C@H](NC(=O)OC(C)(C)C)C(=O)NC1CCCC1 | – | – | – | – | – | Dose-dependent effect | –
CC(C)C(=O)SCCCCC[C@H](NC(=O)OC(C)(C)C)C(=O)NC1CCCCC1 | – | – | – | – | – | Dose-dependent effect | –
CC(C)C(=O)SCCCCC[C@H](NC(=O)OC(C)(C)C)C(=O)NC1CCCCCC1 | – | – | – | – | – | Dose-dependent effect | –
